According to ChEMBL document CHEMBL4610039, “Design, synthesis and apoptosis-related antiproliferative activities of chelidonine derivatives” (Bioorg Med Chem Lett, 2020):
pIC50: −log10 of the molar value.

Assays:
HepG2 = assay: Antiproliferative activity against human HepG2 cells assessed as reduction in cell growth after 72 hrs by MTT assay; type: functional, cell-based; conditions: HepG2, 72 h
Method in brief: (§1)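 Human HepG2, MCF-7, HCT-116 and K562 tumour cells plus normal L-02 hepatocytes and PBMCs were exposed to compounds for 72 h and growth was read by MTT. 5-Fu served as positive control. IC50 is the concentration inhibiting 50% of cell growth, given as mean ± standard deviation of three independent experiments.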

MCF7 = assay: Antiproliferative activity against human MCF7 cells assessed as reduction in cell growth after 72 hrs by MTT assay; type: functional, cell-based; conditions: MCF7, 72 h; method in brief: as §1
HCT-116 = assay: Antiproliferative activity against human HCT116 cells assessed as reduction in cell growth after 72 hrs by MTT assay; type: functional, cell-based; conditions: HCT-116, 72 h; method in brief: as §1
K562 = assay: Antiproliferative activity against human K562 cells assessed as reduction in cell growth after 72 hrs by MTT assay; type: functional, cell-based; conditions: K562, 72 h; method in brief: as §1
L02 = assay: Antiproliferative activity against human L02 cells assessed as reduction in cell growth after 72 hrs by MTT assay; type: functional, cell-based; conditions: L02, 72 h; method in brief: as §1
PBMC = assay: Cytotoxicity against human PBMC assessed as reduction in cell growth after 72 hrs by MTT assay; type: cell-based; method in brief: as §1

Compound	pIC50 (HepG2)	pIC50 (MCF7)	pIC50 (HCT-116)	pIC50 (K562)	pIC50 (L02)	pIC50 (PBMC)
CN1Cc2c(ccc3c2OCO3)[C@H]2[C@@H](OC(=O)CCCC(=O)OCCOCCOc3no[n+]([O-])c3S(=O)(=O)c3ccccc3)Cc3cc4c(cc3[C@H]21)OCO4	5.18	5.18	5.07	5.59	4.78	< 4.40
CN1Cc2c(ccc3c2OCO3)[C@H]2[C@@H](OC(=O)CCC(=O)OCCCCOc3no[n+]([O-])c3S(=O)(=O)c3ccccc3)Cc3cc4c(cc3[C@H]21)OCO4	5.19	5.32	5.08	5.54	4.71	< 4.40
CN1Cc2c(ccc3c2OCO3)[C@H]2[C@@H](OC(=O)CCC(=O)OCCCOc3no[n+]([O-])c3S(=O)(=O)c3ccccc3)Cc3cc4c(cc3[C@H]21)OCO4	4.98	5.43	4.80	5.51	4.84	< 4.40
CN1Cc2c(ccc3c2OCO3)[C@H]2[C@@H](OC(=O)CCC(=O)OCCOCCOc3no[n+]([O-])c3S(=O)(=O)c3ccccc3)Cc3cc4c(cc3[C@H]21)OCO4	5.06	5.05	5.06	5.34	4.62	< 4.40
CN1Cc2c(ccc3c2OCO3)[C@H]2[C@@H](OC(=O)CCCC(=O)NCCCOc3no[n+]([O-])c3S(=O)(=O)c3ccccc3)Cc3cc4c(cc3[C@H]21)OCO4	4.97	5.28	5.14	5.50	4.70	< 4.40
CN1Cc2c(ccc3c2OCO3)[C@@H]2[C@H]1c1cc3c(cc1C[C@@H]2O)OCO3 [CHELIDONINE]	< 4.40	< 4.40	< 4.40	4.75	< 4.40	< 4.40
CN1Cc2c(ccc3c2OCO3)[C@H]2[C@@H](OC(=O)CCCC(=O)OCCCCOc3no[n+]([O-])c3S(=O)(=O)c3ccccc3)Cc3cc4c(cc3[C@H]21)OCO4	4.71	5.17	4.72	5.21	< 4.40	< 4.40
CN1Cc2c(ccc3c2OCO3)[C@H]2[C@@H](OC(=O)CCC(=O)NCCCOc3no[n+]([O-])c3S(=O)(=O)c3ccccc3)Cc3cc4c(cc3[C@H]21)OCO4	4.77	4.87	4.76	5.01	4.44	< 4.40
CC(CNC(=O)CCCC(=O)O[C@H]1Cc2cc3c(cc2[C@@H]2[C@H]1c1ccc4c(c1CN2C)OCO4)OCO3)Oc1no[n+]([O-])c1S(=O)(=O)c1ccccc1 (stereo partly specified)	5.12	5.31	4.91	5.57	4.63	< 4.40
CN1Cc2c(ccc3c2OCO3)[C@H]2[C@@H](OC(=O)CCC(=O)NCCOc3no[n+]([O-])c3S(=O)(=O)c3ccccc3)Cc3cc4c(cc3[C@H]21)OCO4	4.94	5.10	4.94	5.50	4.56	< 4.40
CN1Cc2c(ccc3c2OCO3)[C@H]2[C@@H](OC(=O)CCC(=O)OCCCCCCOc3no[n+]([O-])c3S(=O)(=O)c3ccccc3)Cc3cc4c(cc3[C@H]21)OCO4	5.02	5.10	4.78	5.12	< 4.40	< 4.40
CC(CNC(=O)CCC(=O)O[C@H]1Cc2cc3c(cc2[C@@H]2[C@H]1c1ccc4c(c1CN2C)OCO4)OCO3)Oc1no[n+]([O-])c1S(=O)(=O)c1ccccc1 (stereo partly specified)	4.71	5.08	4.78	5.16	< 4.40	< 4.40
CN1Cc2c(ccc3c2OCO3)[C@H]2[C@@H](OC(=O)CCCC(=O)NCCOc3no[n+]([O-])c3S(=O)(=O)c3ccccc3)Cc3cc4c(cc3[C@H]21)OCO4	4.58	4.84	< 4.40	4.92	< 4.40	< 4.40
CN1Cc2c(ccc3c2OCO3)[C@H]2[C@@H](OC(=O)CCCC(=O)OCCCCCCOc3no[n+]([O-])c3S(=O)(=O)c3ccccc3)Cc3cc4c(cc3[C@H]21)OCO4	< 4.40	4.88	< 4.40	5.02	< 4.40	< 4.40
O=c1[nH]cc(F)c(=O)[nH]1 [FLUOROURACIL]	4.49	4.57	5.16	5.40	< 4.40	< 4.40
CN1Cc2c(ccc3c2OCO3)[C@H]2[C@@H](OC(=O)CCC(=O)OCC#CCOc3no[n+]([O-])c3S(=O)(=O)c3ccccc3)Cc3cc4c(cc3[C@H]21)OCO4	4.84	5.27	4.63	5.42	4.55	< 4.40
